Results published in PMC3563353 (Bioconjugate chemistry, 2012).
Entries after “also recorded” stand apart in the source; their conditions may differ.

Experiments:
[1] = tested on: A375/MC1R and A375 xenograft tumors; assay: In vivo fluorescence imaging of bilateral A375 / A375/MC1R xenograft tumors; design: species or system nu/nu mice; settings: p<0.05
B16F10 xenograft tumors = type: in vivo, nu/nu mice; settings: 3 nmol/kg i.v., melanotic B16F10 xenograft
A375/MC1R cells = assay: In vitro MC1R probe uptake study by fluorescence microscopy, A375/MC1R cells; type: cell-based, human; settings: 10 minute pre-incubation with 2 μM NDP-α-MSH before probe
How it was run: (§1)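 Cy5-conjugated MC1R ligand probe at 15 nM in medium, on live cells (1 × 10^4/well) grown 16 h on glass coverslips. Cells: A375/MC1R (stable hMC1R transfectant, 300 μg/ml G418) or melanotic B16F10-Luc; DMEM, 10% FBS, 37°C, 5% CO2. Imaged by fluorescence microscopy from 40 s to 15 min. For blocking, 10 min pre-incubation with 2 μM NDP-α-MSH.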

B16F10 cells = assay: In vitro MC1R probe uptake study by fluorescence microscopy, B16F10 cells; type: cell-based, mouse
How it was run: as §1

MC5R = settings: cell lines engineered to overexpress MC5R; cited from earlier work
MC4R = settings: cell lines engineered to overexpress MC4R; cited from earlier work

With `CC1(C)C(=CC=C2CCCC(C=CC3=[N+](CCCCS(=O)(=O)O)c4ccc(S(=O)(=O)[O-])cc4C3(C)C)=C2Oc2ccc(S(=O)(=O)O)cc2)N(CCCCCC(=O)NCCN2C(=O)CC(SCCC(=O)NCCCC[C@H](NC(=O)CNC(=O)[C@H](Cc3c[nH]c4ccccc34)NC(=O)[C@H](CCCNC(=N)N)NC(=O)[C@@H](Cc3ccccc3)NC(=O)[C@H](Cc3c[nH]cn3)NC(=O)CCCc3ccccc3)C(N)=O)C2=O)c2ccc(S(=O)(=O)O)cc21` (stereo partly drawn) [MC1RL-800, 4-phenylbutyryl-His-DPhe-Arg-Trp-Gly-Lys(Mpr-IRDye800CW)-NH2] the “tumor uptake with co-injection of excess NDP-α-MSH peptide (in words)” value [1] was “significantly blocked” and the “fluorescence detection in B16F10 tumors with the Optix MX3 imaging system” value (B16F10 xenograft tumors) was “not detectable”.

For `CCN1C(=CC=CC=CC2=[N+](CCCCCC(=O)NCCN3C(=O)CC(SCCC(=O)NCCCC[C@H](NC(=O)CNC(=O)[C@H](Cc4c[nH]c5ccccc45)NC(=O)[C@H](CCCNC(=N)N)NC(=O)[C@@H](Cc4ccccc4)NC(=O)[C@H](Cc4c[nH]cn4)NC(=O)CCCc4ccccc4)C(N)=O)C3=O)c3ccc(S(=O)(=O)O)cc3C2(C)C)C(C)(C)c2cc(S(=O)(=O)[O-])ccc21` (stereo partly shown) [MC1RL-Cy5], the “binding and uptake of probe after blocking with NDP-α-MSH” value (A375/MC1R cells) was “No binding or uptake; also recorded: completely blocked”, the “probe uptake by B16F10 cells after blocking with NDP-α-MSH” value (B16F10 cells; B16F10 cells pre-incubated with unlabeled NDP-α-MSH before probe) was “blocking of probe-uptake was also observed; also recorded: completely blocked” and the “probe uptake by B16F10 cells” value (B16F10 cells; melanotic B16F10 cells with endogenous MC1R, 15 nM probe, 5 min time-point) was “Probe uptake was also observed; also recorded: internalization of probe into the cells”.

In the case of “4-phenylbutyryl-His-DPhe-Arg-Trp-Gly-Lys”, the “affinity for MC5R (in words)” value (MC5R) is given as “high nanomolar” and the “affinity for MC4R (in words)” value (MC4R) is given as “high nanomolar”.
